Data reported in ChEMBL document CHEMBL2216748 (J Med Chem, 2012).
pIC50: −log10 of the molar value. Active and inactive are the calls of the source. No cut-off for these calls is given here.

Tests used:
[1] = Inhibition of human alpha thrombin using Boc-Val-Pro-Arg-AMC as substrate after 2 hrs by fluorometric analysis
How it was run: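 Human α-thrombin at 5.5 ng/mL final with Boc-Val-Pro-Arg-AMC (15 μM) in 50 mM Tris pH 7.5, 150 mM NaCl, 0.05% Tween 20. Compound tested as 16 two-fold dilutions in DMSO, 2.5 mM to 75 nM. Incubated 2 h at room temperature; fluorescence read at ex 355, em 460 nm for percent inhibition.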

[2] = target: Histamine N-methyltransferase (Homo sapiens) (UniProt P50135); assay: (§1) Displacement of 3-(1-methyl-N-(pyridin-2-yl)-2-((4-(N-((S)-6,9,25-trioxo-29-((3aS,4S,6aR)-2-oxohexahydro-1H-thieno[3,4-d]imidazol-4-yl)-8-(4-(3-(trifluoromethyl)-3H-diazirin-3-yl)benzamido)-14,17,20-trioxa-5,10,24-triazanonacosyl)carbamimidoyl)phenylamino)methyl)-1H-benzo[d]imidazole-5-carboxamido)propanoic acid from HNMT in human HepG2 cell lysate after 1 hr by capture compound based LC/MS analysis; type: cell-free
Sequence of Histamine N-methyltransferase (Homo sapiens) (P50135 whole entry): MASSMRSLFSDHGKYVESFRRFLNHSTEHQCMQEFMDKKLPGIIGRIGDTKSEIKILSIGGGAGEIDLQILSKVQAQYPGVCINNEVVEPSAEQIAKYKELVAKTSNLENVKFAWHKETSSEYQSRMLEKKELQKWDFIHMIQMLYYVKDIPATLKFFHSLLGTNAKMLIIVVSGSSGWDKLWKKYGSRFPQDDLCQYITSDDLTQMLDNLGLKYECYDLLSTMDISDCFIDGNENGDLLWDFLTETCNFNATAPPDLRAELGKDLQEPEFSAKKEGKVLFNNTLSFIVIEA
How it was run: (§2)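 Capture compound MS: 400 μg HepG2 or K562 lysate in capture buffer, precleared with streptavidin beads 30 min at 4 °C. Competition controls preincubated 30 min at 4 °C with free drug (10 μL of 1 mM). Capture compound (10 μL of 50 μM) equilibrated 1 h at 4 °C, UV-irradiated 10 min, streptavidin bead pulldown, on-bead trypsin digestion, nanoLC-MS/MS. Spectral counts compared capture vs competition (t test). HepG2 in quadruplicate, K562 in duplicate.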

[3] = target: T1, Ribosyldihydronicotinamide dehydrogenase [quinone] (Homo sapiens) (UniProt P16083); assay: (§3) Displacement of (S)-N4-(4-(3-(2-((4-carbamimidoylphenylamino)methyl)-1-methyl-N-(pyridin-2-yl)-1H-benzo[d]imidazole-5-carboxamido)propanamido)butyl)-N1-(15-oxo-19-((3aS,4S,6aR)-2-oxohexahydro-1H-thieno[3,4-d]imidazol-4-yl)-4,7,10-trioxa-14-azanonadecyl)-2-(4-(3-(trifluoromethyl)-3H-diazirin-3-yl)benzamido)succinamide from NQO2 in human HepG2 cell lysate at 100 uM after 1 hr by Western blot analysis; type: cell-free
T1 sequence (whole entry): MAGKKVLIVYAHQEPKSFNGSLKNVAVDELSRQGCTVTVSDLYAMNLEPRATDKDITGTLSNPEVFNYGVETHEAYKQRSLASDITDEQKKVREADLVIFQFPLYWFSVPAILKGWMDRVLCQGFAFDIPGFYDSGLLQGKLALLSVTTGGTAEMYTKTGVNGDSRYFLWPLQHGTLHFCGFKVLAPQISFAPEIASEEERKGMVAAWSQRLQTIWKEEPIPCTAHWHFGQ
How it was run: (§4)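 NQO2 capture from HepG2 or K562 lysate, or from pooled human liver microsomes, with capture compound (1 h, 4 °C) after 30 min competitor preincubation. UV cross-linked 10 min and streptavidin pulldown. Detection by Western blot: anti-NQO2 1:500, then HRP anti-rabbit secondary 1:1000.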

[4] = target: T1, Ribosyldihydronicotinamide dehydrogenase [quinone] (Homo sapiens); assay: as §3, with “from human recombinant” for “from”, “NQO2” for “NQO2 in human HepG2 cell lysate at 100 uM”, “silver staining-based SDS PAGE” for “Western blot”
How it was run: (§5)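 Human recombinant NQO2 (1 μg) was preincubated 30 min at 4 °C with competitor, then capture compound was added at 5 μM final (competitors 100 μM final) and equilibrated 1 h at 4 °C. Samples were UV-irradiated 10 min, pulled down on streptavidin beads and resolved by silver-stained SDS-PAGE.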

[5] = target: T1, Ribosyldihydronicotinamide dehydrogenase [quinone] (Homo sapiens); assay: Displacement of (S)-N4-(4-(3-(2-((4-carbamimidoylphenylamino)methyl)-1-methyl-N-(pyridin-2-yl)-1H-benzo[d]imidazole-5-carboxamido)propanamido)butyl)-N1-(15-oxo-19-((3aS,4S,6aR)-2-oxohexahydro-1H-thieno[3,4-d]imidazol-4-yl)-4,7,10-trioxa-14-azanonadecyl)-2-(4-(3-(trifluoromethyl)-3H-diazirin-3-yl)benzamido)succinamide from NQO2 in human K562 cell lysate after 1 hr by capture compound based LC/MS analysis; type: cell-free; how it was run: as §2
[6] = target: Heterogeneous nuclear ribonucleoproteins C1/C2 (Homo sapiens) (UniProt P07910); assay: as §1, with “HNRPC” for “HNMT”; type: cell-free; how it was run: as §2
Sequence of Heterogeneous nuclear ribonucleoproteins C1/C2 (Homo sapiens) (P07910 whole entry): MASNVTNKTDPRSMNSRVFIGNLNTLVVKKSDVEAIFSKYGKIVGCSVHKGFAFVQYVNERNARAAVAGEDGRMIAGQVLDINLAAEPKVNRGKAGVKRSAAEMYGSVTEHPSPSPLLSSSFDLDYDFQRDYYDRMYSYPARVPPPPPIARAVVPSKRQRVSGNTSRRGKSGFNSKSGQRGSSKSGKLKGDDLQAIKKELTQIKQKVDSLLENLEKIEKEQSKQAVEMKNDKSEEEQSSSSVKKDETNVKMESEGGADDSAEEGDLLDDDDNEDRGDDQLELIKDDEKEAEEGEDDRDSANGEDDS

[7] = target: T1, Ribosyldihydronicotinamide dehydrogenase [quinone] (Homo sapiens); assay: Displacement of (S)-N4-(2-(4-(4-(4-methyl-3-(4-(pyridin-3-yl)pyrimidin-2-ylamino)phenylcarbamoyl)benzyl)piperazin-1-yl)ethyl)-N1-(15-oxo-19-((3aS,4S,6aR)-2-oxohexahydro-1H-thieno[3,4-d]imidazol-4-yl)-4,7,10-trioxa-14-azanonadecyl)-2-(4-(3-(trifluoromethyl)-3H-diazirin-3-yl)benzamido)succinamide from human recombinant NQO2 after 1 hr by silver staining-based SDS PAGE analysis; how it was run: as §5
[8] = target: T1, Ribosyldihydronicotinamide dehydrogenase [quinone] (Homo sapiens); assay: as §3, with “K562” for “HepG2”; type: cell-free; how it was run: as §4
[9] = target: T1, Ribosyldihydronicotinamide dehydrogenase [quinone] (Homo sapiens); assay: as §3, with “liver microsomes” for “HepG2 cell lysate at 100 uM”; conditions: Microsome; how it was run: as §4
[10] = target: T1, Ribosyldihydronicotinamide dehydrogenase [quinone] (Homo sapiens); assay: (§6) Displacement of 3-(1-methyl-N-(pyridin-2-yl)-2-((4-(N-((S)-6,9,25-trioxo-29-((3aS,4S,6aR)-2-oxohexahydro-1H-thieno[3,4-d]imidazol-4-yl)-8-(4-(3-(trifluoromethyl)-3H-diazirin-3-yl)benzamido)-14,17,20-trioxa-5,10,24-triazanonacosyl)carbamimidoyl)phenylamino)methyl)-1H-benzo[d]imidazole-5-carboxamido)propanoic acid from human recombinant NQO2 after 1 hr by silver staining-based SDS PAGE analysis; how it was run: as §5
[11] = target: T1, Ribosyldihydronicotinamide dehydrogenase [quinone] (Homo sapiens); assay: Displacement of (S)-N4-(3-(3-(2-((4-carbamimidoylphenylamino)methyl)-1-methyl-N-(pyridin-2-yl)-1H-benzo[d]imidazole-5-carboxamido)propanamido)propyl)-N1-(15-oxo-19-((3aS,4S,6aR)-2-oxohexahydro-1H-thieno[3,4-d]imidazol-4-yl)-4,7,10-trioxa-14-azanonadecyl)-2-(4-(3-(trifluoromethyl)-3H-diazirin-3-yl)benzamido)succinamide from NQO2 in human HepG2 cell lysate after 1 hr by capture compound based LC/MS analysis; how it was run: as §2
[12] = target: T1, Ribosyldihydronicotinamide dehydrogenase [quinone] (Homo sapiens); assay: as §6, with “from NQO2 in” for “from”, “liver microsomes” for “recombinant NQO2”, “Western blot” for “silver staining-based SDS PAGE”; conditions: Microsome; how it was run: as §4
[13] = target: T2, Hypoxia up-regulated protein 1 (Homo sapiens) (UniProt Q9Y4L1); assay: as §1, with “HYOU1” for “HNMT”; type: cell-free; how it was run: as §2
T2 sequence (whole entry): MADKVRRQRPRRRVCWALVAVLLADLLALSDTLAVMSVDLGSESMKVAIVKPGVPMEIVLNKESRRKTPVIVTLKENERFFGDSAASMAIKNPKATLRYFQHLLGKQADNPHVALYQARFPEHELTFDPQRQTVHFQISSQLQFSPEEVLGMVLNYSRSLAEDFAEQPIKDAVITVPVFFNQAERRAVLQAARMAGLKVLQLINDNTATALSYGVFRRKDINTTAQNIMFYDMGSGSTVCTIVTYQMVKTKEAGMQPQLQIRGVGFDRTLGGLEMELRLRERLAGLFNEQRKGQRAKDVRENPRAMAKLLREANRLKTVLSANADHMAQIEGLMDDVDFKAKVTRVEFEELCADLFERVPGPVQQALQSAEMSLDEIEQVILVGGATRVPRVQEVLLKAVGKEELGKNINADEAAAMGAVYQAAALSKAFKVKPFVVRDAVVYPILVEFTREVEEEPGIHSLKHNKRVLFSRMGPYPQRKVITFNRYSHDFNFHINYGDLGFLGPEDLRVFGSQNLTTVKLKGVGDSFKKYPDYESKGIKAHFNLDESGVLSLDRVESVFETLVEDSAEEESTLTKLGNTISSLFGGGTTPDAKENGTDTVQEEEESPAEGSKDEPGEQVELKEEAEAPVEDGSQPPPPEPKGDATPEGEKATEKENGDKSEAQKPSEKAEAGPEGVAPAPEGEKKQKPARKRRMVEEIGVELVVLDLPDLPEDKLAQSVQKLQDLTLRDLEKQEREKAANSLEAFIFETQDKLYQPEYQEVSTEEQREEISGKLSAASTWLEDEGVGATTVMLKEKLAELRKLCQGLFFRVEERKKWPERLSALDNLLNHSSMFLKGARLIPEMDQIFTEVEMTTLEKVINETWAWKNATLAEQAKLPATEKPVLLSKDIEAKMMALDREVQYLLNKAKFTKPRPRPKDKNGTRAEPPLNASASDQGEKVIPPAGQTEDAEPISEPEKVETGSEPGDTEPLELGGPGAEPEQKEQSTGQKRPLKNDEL

[14] = target: Adenosine kinase (Homo sapiens) (UniProt P55263); assay: as §1, with “ADK” for “HNMT”; type: cell-free; how it was run: as §2
Sequence of Adenosine kinase (Homo sapiens) (P55263 2-362 limits assumed): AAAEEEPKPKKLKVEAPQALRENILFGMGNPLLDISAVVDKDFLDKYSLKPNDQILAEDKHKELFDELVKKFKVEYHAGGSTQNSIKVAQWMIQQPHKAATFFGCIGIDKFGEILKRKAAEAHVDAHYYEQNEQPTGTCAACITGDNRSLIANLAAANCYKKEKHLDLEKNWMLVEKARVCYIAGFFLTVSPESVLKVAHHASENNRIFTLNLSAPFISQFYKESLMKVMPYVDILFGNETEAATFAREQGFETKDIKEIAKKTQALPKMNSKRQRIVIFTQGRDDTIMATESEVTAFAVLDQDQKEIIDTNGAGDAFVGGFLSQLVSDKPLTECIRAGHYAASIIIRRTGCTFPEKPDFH

pIC50 [1]: 7.86
Activity [2]: Active
Activity [3]: Active
Activity [4]: Active
Activity [5]: Active
Activity [6]: Active
Activity [7]: Active
Activity [8]: Active
Activity [9]: Active
Activity [10]: Active
Activity [11]: Active
Activity [12]: Active
Activity [13]: Active
Activity [14]: Active
Compound: Cn1c(CNc2ccc(C(=N)N)cc2)nc2cc(C(=O)N(CCC(=O)O)c3ccccn3)ccc21 [DABIGATRAN]
